# Screening results (PubChem BioAssay)
# NPY-Y2 PAM-ag – potentiates or activates human NPY-Y2 receptor | P49146 | cells expressing NPY-Y2, potentiator/agonist read-out | activation, % at 3.6 µM | hit rate 0.45% among 220,000; in the data active = activation above about 27%;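 also: cells stimulated with NPY near EC25 plus isoproterenol at EC100; 0% = vehicle plus submaximal agonist and 100% = vehicle plus saturating agonist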
# Target sequence (P49146 whole entry, looked up): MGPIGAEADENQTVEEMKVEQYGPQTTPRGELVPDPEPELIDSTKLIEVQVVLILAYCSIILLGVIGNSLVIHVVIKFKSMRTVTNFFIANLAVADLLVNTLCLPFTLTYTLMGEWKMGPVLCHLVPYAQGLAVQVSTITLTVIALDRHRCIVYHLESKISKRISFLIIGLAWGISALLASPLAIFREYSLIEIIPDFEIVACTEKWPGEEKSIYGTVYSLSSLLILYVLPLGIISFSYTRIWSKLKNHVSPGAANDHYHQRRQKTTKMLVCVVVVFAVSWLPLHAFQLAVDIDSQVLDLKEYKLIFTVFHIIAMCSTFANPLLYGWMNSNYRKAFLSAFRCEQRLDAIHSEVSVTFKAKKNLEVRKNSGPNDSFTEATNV
# NPY Y2 blocker – blocks the human neuropeptide Y Y2 receptor | inhibition, % at 2.7 µM | NPY-Y2 expressing cells, antagonist mode | P49146 | hit rate 0.99% among 140,000;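 also: 0% = vehicle with agonist challenge and 100% = reference antagonist with challenge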
# NPY Y1 blocker – NPY-Y1 (human) receptor antagonism | inhibition, % at 3.6 µM | HEK293-CNG Y1 cells, membrane potential fluorescence; NPY at EC95, then isoproterenol | hit rate 1% among 200,000 | P25929;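 active = inhibition above the campaign mean inhibition of all tested compounds plus 3 SD, cut at about 20% in these data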;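 also: 0% = DMSO wells given NPY plus isoproterenol and 100% = isoproterenol alone without NPY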
#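 Material: HEK293 cells co-expressing NPY Y1 receptor and cyclic-nucleotide gated channel. Timing: compound incubation 1 h at room temperature, readout 45 min post-stimulation. Signal: fluorescence, membrane potential probe.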
# NPY1 pot ag – potentiates or activates human NPY-Y1 receptor. NPY-Y1 expressing cells, potentiator/agonist activation. activation, % at 3.6 µM. hit rate 0.37% among 220,000. AID 1304; in the data active = activation above about 33%, passing the limit was not always enough;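 also: cells stimulated with NPY at EC10 then isoproterenol at EC100; 0% = low agonist plus stimulus and 100% = saturating agonist plus stimulus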
# NPY-Y1 ant conf – human NPY-Y1 antagonism, confirmation | shares compounds with NPY Y1 blocker | HEK293-CNG NPY-Y1, membrane potential fluorescence, cAMP; NPY challenge against isoproterenol-raised cAMP | inhibition, % at 3.6 µM | hit rate 21% among 1,200; in the data active = inhibition above about 20%;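 also: 0% = vehicle with agonist plus stimulus and 100% = stimulus alone without agonist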
# NPY2 antag ctr – counter-screen for NPY-Y1 antagonists: human NPY-Y2 antagonism | hit rate 28% among 1,200 | HEK293 NPY-Y2 CNG membrane potential fluorescence; cells given NPY, then isoproterenol | shares compounds with NPY Y1 blocker | inhibition, % at 3.6 µM;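 also: 0% = DMSO with agonist challenge and 100% = reference antagonist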
# * marks the source's active call; other numbers are inactive results; · = no result given. This is a sample that favours compounds with a hit; in the whole collection about 1.9% have one here. Rule as the data show it, unless noted: active = inhibition above about 17%; inactive = the rest.
SMILES,NPY-Y2 PAM-ag,NPY Y2 blocker,NPY Y1 blocker,NPY1 pot ag,NPY-Y1 ant conf,NPY2 antag ctr
CNC(=O)COC(=O)[C@@H](Nc1ccc(S(=O)(=O)N2CCOCC2)cc1[N+](=O)[O-])C(C)C,-0.9,1.4,-1.6,-12.5,·,·
Cc1c(N=C2NN=C(c3c[nH]c4ccccc34)CS2)c(=O)n(-c2ccccc2)n1C,9.8,·,·,14.5,·,·
Cc1cc(N/N=C/c2ccc(F)cc2)nc(NCc2ccccc2)n1,-39.9,·,·,-13.9,·,·
O=C(NCc1ccco1)C(c1ccccc1)N(C(=O)Cc1cccs1)c1ccccc1F (stereo not given),-0.7,12.7,22.2*,7.4,2.1,3.5
CSc1sc(-c2n[nH]c(=S)n2C)c2c1C=CCC2,-8.9,·,·,-0.4,·,·
N#Cc1c(C#N)c(O)c2ccccc2c1O,12.2,·,·,6.4,·,·
CCC(C)NC(=O)CCC(=O)Nc1ccc2nc(N3CC(C)CC(C)C3)cc(C)c2c1 (stereo not given),4.5,·,9.2,5.6,·,·
CCOC(=O)CNC(c1ccccc1)c1cc(Br)ccc1NC(C)=O (stereo not given),-17.2,·,46.8*,-39.0,5.4,7.3
CCCCCC(=O)Nc1ccccc1N1CCN(c2ccccc2)CC1,-15.8,5.4,21.8*,-49.2,6.0,15.0
Cc1cc(-c2nnnn2-c2cc(Cl)cc(Cl)c2)no1,-3.3,·,·,13.2,·,·
CCCCOC(=O)C[N+](C)(C)CCOC1CC2CCC1(C)C2(C)C (stereo not given),-8.7,4.7,28.3*,-28.1,7.9,9.3
Cc1ccc(SCCC(=O)OCn2nnc3ccccc3c2=O)cc1,-13.5,·,22.8*,-1.8,14.0,15.2
COc1cc(COCC(O)CN2CCN(CCN3C(=O)c4cccc5cccc(c45)C3=O)CC2)cc(OC)c1OC (stereo not given),6.8,0.8,-6.2,-1.9,·,·
CCCCCCn1c2c(c(=N)c3c1CCC3)CCC2,3.9,3.2,23.7*,-71.5,29.2*,16.7
O=C(O)c1ccccc1C(=O)Nc1ccc(-n2ccc(C(F)(F)F)n2)cc1,5.0,·,·,17.5,·,·
Nc1c(C(=O)NCCN2CCOCC2)c2nc3ccccc3nc2n1-c1ccc2c(c1)OCO2,20.8,-1.5,-3.9,-15.7,·,·
COC(=O)C(CC(=O)O)NCc1ccco1 (stereo not given),-0.1,·,·,18.2,·,·
O=C(COC(=O)CCc1c[nH]c2ccccc12)Nc1cc([N+](=O)[O-])ccc1Cl,-2.7,7.6,27.3*,-23.8,9.0,8.4
CCCCCCCn1c2c(c(=N)c3c1CCC3)CCCC2,-36.9,·,79.8*,-60.5,56.8*,42.5*
CCN1/C(=C/c2sc(-c3ccccc3C)c[n+]2C)Sc2ccccc21,21.3,·,39.9*,-9.9,28.4*,15.0
Cc1ccc(-c2csc(Nc3ccccc3)[n+]2CCc2ccccc2)cc1,-2.8,·,22.3*,-21.3,6.1,18.1*
O=C1N(Cc2cccc(Cl)c2)C[C@@H]2C[C@@H](c3ccc4nonc4c3)N3CCC[C@@]123,-15.9,·,24.4*,-4.5,10.3,9.0
CCCOc1ccc(N2C(=O)C/C(=C\c3ccccc3)C2=O)cc1,-29.9,·,·,5.0,·,·
Clc1ccc(SCCOCCN2CCc3ccccc3C2)cc1,-4.6,·,23.3*,-22.7,15.1,12.3
CS(=O)(=O)N1CCN(c2ccccc2NC(=O)c2ccc(-c3ccc(Cl)cc3Cl)o2)CC1,-21.1,3.2,14.1,-3.9,·,·
SMILES,NPY-Y2 PAM-ag,NPY Y2 blocker,NPY Y1 blocker,NPY1 pot ag,NPY-Y1 ant conf,NPY2 antag ctr
O=C(Nc1cc(S(=O)(=O)N2CCOCC2)ccc1N1CCCC1)c1ccc2c(c1)S(=O)(=O)c1ccccc1C2=O,-14.4,·,0.3,-3.8,·,·
CSCCC(NS(=O)(=O)c1ccc(C)c(C(=O)O)c1)C(=O)O (stereo not given),1.3,·,4.6,5.0,·,·
CCCCCCCOC(=O)C[N+](C)(C)CCOC1CC2CCC1(C)C2(C)C (stereo not given),0.4,15.0,13.4,-51.3,·,·
Cc1nn(-c2ccccc2)c2sc(C(=O)O)cc12,-19.0,12.7,25.1*,-52.5,22.1*,15.4
COC(=O)CNC(c1ccccc1)c1cc(Br)ccc1NS(=O)(=O)c1ccccc1 (stereo not given),-2.6,16.6,26.7*,-31.0,-1.3,3.5
COc1cc(/C=N/NC(=O)CCOc2ccccc2C)cc(Br)c1O,-3.7,·,6.7,-1.9,·,·
CC(C)(C(=O)c1ccccc1)/[N+]([O-])=C/c1ccc(Br)cc1,5.7,1.3,8.3,1.3,·,·
Cc1ccc(-n2nc(C)c3c2OC(N)=C(C#N)C3c2ccncc2)cc1 (stereo not given),9.7,-0.3,23.5*,27.1,-2.2,10.6
CCC(C)(C)n1nnnc1C(c1ccc(C)cc1)N1CCSCC1 (stereo not given),-14.1,15.8,24.2*,13.1,12.6,4.8
CCN(CC)C(=S)SCC(=O)Nc1ncc2c(n1)CC(C)(C)CC2=O,-2.9,·,·,8.9,·,·
CCOC(=O)C1CCN(C(=O)c2ccccc2NS(=O)(=O)c2ccc(F)c(F)c2)CC1,4.5,2.7,-0.9,-12.8,·,·
CCCOc1ccc(Cn2c(=O)oc3ccc(C)cc32)cc1OC,-28.8,4.5,32.2*,-42.5,6.4,8.5
COCC(=O)Nc1ccccc1C#N,-19.2,1.7,21.4*,-39.6,2.2,0.9
CCCCNCc1cc(Cl)c(OCCC)c(OCC)c1,0.2,1.3,5.0,-18.2,·,·
CCOC(=O)c1[nH]c(C)c(C(=O)N2CCc3ccccc32)c1C,-9.8,5.2,31.9*,-13.9,-0.1,9.3
O=C(Cn1cnc2c(nnn2Cc2ccc(F)cc2)c1=O)OCc1ccccc1,10.8,4.0,-2.9,-1.7,·,·
COc1ccc(C2c3[nH]c4ccccc4c3CCN2Cc2cccn2-c2ncccn2)cc1C (stereo not given),-4.5,·,67.3*,-11.8,41.3*,32.5*
COc1ccc2oc(=O)c(C(=O)C[n+]3cccc(C)c3)cc2c1,1.5,·,0.1,-0.5,·,·
COc1ccc(/C=N/OC(=O)Nc2ccccc2OC)cc1,-15.5,·,21.9*,-17.3,5.7,11.9
Cc1cccc(C2c3[nH]c4ccccc4c3CCN2Cc2cccn2-c2ncccn2)c1 (stereo not given),-4.0,·,32.4*,-22.7,13.7,13.8
CC(C)c1ccc(C2CC(=O)c3cnc(N4CCc5ccccc5C4)nc3C2)cc1 (stereo not given),6.8,2.2,-2.9,11.1,·,·
CCOC(=O)c1c(NC(=O)C(F)(OC)C(F)(F)F)sc(C(=O)N2CCCCC2)c1C (stereo not given),8.8,2.0,21.9*,-14.8,9.3,4.4
CC(=O)c1ccc(OCC(C)Oc2ccc(C#N)cc2)cc1 (stereo not given),-13.2,·,·,-5.7,·,·
c1ccc(Oc2ncnc3oc(-c4ccccc4)cc23)cc1,-7.9,1.7,-1.1,7.2,·,·
CCCCNc1nc2ccccc2n1CC(=O)N1CCc2ccccc2C1,-8.9,15.1,22.7*,-33.0,8.8,9.2
COc1cc(Cn2c(-c3nonc3N)nc3ccccc32)ccc1C,-34.9,14.3,29.8*,-59.8,15.0,24.4*
CC(=O)n1cc(C(C[N+](=O)[O-])SCCN)c2ccccc21 (stereo not given),-2.9,0.1,4.0,20.2,·,·
